# System: NCI-H2030
# Test: Antitumor activity against human NCI-H2030 cells harboring KRAS G12C mutant/SMARCA4 mutant assessed as cell growth inhibition incubated for 7 days by Incucyte S3 analysis
# Assay type: functional, cell-based
# Details: time 7.0 day; call rule not given here
# In short: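 H2030 cells plated at 500 per well and grown overnight at 37 °C. Treated with 3-fold dilutions of sotorasib, test agent, or both. Confluency imaged every 4 h for 7 days on IncuCyte S3. Synergy scored as Bliss/Lowe consensus, >10 taken as synergy.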
smiles,measurement,value
C=CC(=O)N1CCN(c2nc(=O)n(-c3c(C)ccnc3C(C)C)c3nc(-c4c(O)cccc4F)c(F)cc23)[C@@H](C)C1,Activity,Active; Minimal Inhibition Observed

# Reference: ChEMBL document CHEMBL6134900 (J Med Chem, 2025)
